The record followed here is ChEMBL document CHEMBL3046214, “Friedelane triterpenes from Celastrus vulcanicola as photosynthetic inhibitors” (J Agric Food Chem, 2010).

Molecules are shown by their SMILES. The source made the active and inactive calls. The calls are words filed in the database; no cut-off is given here.

The test system of assay [1] is Lolium perenne. Briefly: Inhibition of photosynthetic efficiency in Lolium perenne (perennial ryegrass) at 100 uM measured 72 hr post compound application. Format: functional. A digest of the protocol: (§1)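 Greenhouse L. perenne sprayed 18 days after emergence (20 mM DMSO stock diluted into 0.05% Tween-20; vehicle-sprayed controls). Leaves dark-adapted 15 min, then excited with 3000 μmol photons m-2 s-1 red light (650 nm) from three LEDs. OJIP transients recorded at room temperature with a Handy PEA. PI(abs) and other parameters are shown on radar plots normalized to control.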

The test system of assay [2] is Lolium perenne. Briefly: Inhibition of photosynthetic efficiency in Lolium perenne (perennial ryegrass) at 100 uM measured 24 hr post compound application. The assay is classed as functional. A digest of the protocol: as §1
Assay [3] deals with Lolium perenne. Briefly: Inhibition of photosynthetic efficiency in Lolium perenne (perennial ryegrass) at 100 uM measured 48 hr post compound application. Format: functional, organism-based. Summed up:
as §1

Assay [4] deals with Spinacia oleracea. Briefly: Effect on photosynthesis efficiency in Spinacia oleracea (spinach) leaves freshly lysed chloroplasts assessed as change in chlorophyll a fluorescence at 150 to 450 uM. Format: functional. Summed up:
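Freshly lysed spinach thylakoids (20 μg Chl) were placed on filter paper with a dot-blot apparatus and dipped in 3 mL basal electron transport medium without MV, containing compound. After 5 min dark adaptation, fluorescence was excited with 3000 μmol m-2 s-1 650 nm LED light (2 s pulse) at room temperature. Wt = (Ft−F0)/(FJ−F0), difference from control used for K-band; five replicates.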

The target of assay [5] is Photosystem II protein D1 (Spinacia oleracea) (UniProt P69560). Briefly: Inhibition of uncoupled photosystem II electron transport and partial reactions in Spinacia oleracea (spinach) leaves assessed as electron transport rate from water to DCPIP at 100 uM measured per mg of chlorophyll relative to untreated control. Details: scale not given: the % may be the effect or the level left.

Assay [6] has the same target. Briefly: Inhibition of uncoupled photosystem II electron transport and partial reactions in Spinacia oleracea (spinach) leaves assessed as electron transport rate from water to SiMo at 300 uM measured per mg of chlorophyll relative to untreated control. Details: scale not given: the % may be the effect or the level left. Summed up: (§2)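 Uncoupled partial PSII reaction from water to silicomolybdate, run in the PSII medium (sorbitol, KCl, MgCl2, KCN, 15 mM tricine-KOH pH 8.0, 6 mM NH4Cl, 20 μg Chl/mL, 1 min light). DCBQ/DBMIB were replaced by 200 μM SiMo plus 10 μM DCMU. Rates are in μequiv e-/h mg Chl, relative to control, three replicates.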

Assay [7] has the same target. Briefly: Inhibition of uncoupled photosystem II electron transport and partial reactions in Spinacia oleracea (spinach) leaves assessed as electron transport rate from water to SiMo at 200 uM measured per mg of chlorophyll relative to untreated control. Details: scale not given: the % may be the effect or the level left. A digest of the protocol:
as §2

For assay [8] the target is unchanged. Briefly: Inhibition of uncoupled photosystem II electron transport and partial reactions in Spinacia oleracea (spinach) leaves assessed as electron transport rate from water to DCBQ at 200 uM measured per mg of chlorophyll relative to untreated control. On the set-up: scale not given: the % may be the effect or the level left. Summed up:
(§3)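 Uncoupled PSII water-to-DCBQ rate: 3 mL of 100 mM sorbitol, 10 mM KCl, 5 mM MgCl2, 0.5 mM KCN, 15 mM tricine-KOH pH 8.0, with 100 μM DCBQ, 1 μM DBMIB, 6 mM NH4Cl and chloroplasts at 20 μg Chl/mL, illuminated 1 min. Rates are in μequiv e-/h mg Chl, percent of control, three replicates.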

For assay [9] the target is unchanged. Briefly: Inhibition of uncoupled photosystem II electron transport and partial reactions in Spinacia oleracea (spinach) leaves assessed as electron transport rate from water to DCBQ at 100 uM measured per mg of chlorophyll relative to untreated control. Details: scale not given: the % may be the effect or the level left. A digest of the protocol: as §3
The target is the same in assay [10]. Briefly: Inhibition of uncoupled photosystem II electron transport and partial reactions in Spinacia oleracea (spinach) leaves assessed as electron transport rate from water to SiMo at 50 uM measured per mg of chlorophyll relative to untreated control. On the set-up: scale not given: the % may be the effect or the level left. Summed up:
as §2

For assay [11], the system named is Spinacia oleracea. Briefly: Increase in Magnesium-transporting ATPase activity in Spinacia oleracea (spinach) leaves chloroplasts thylakoids at 200 uM. A digest of the protocol:
(§4)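 Spinach chloroplasts were isolated in 350 mM sorbitol, 5 mM ascorbate, 20 mM MES pH 6.5, centrifuged at 3000g for 60 s, washed, and resuspended in 35 mM HEPES pH 7.6. Light-triggered Mg2+-ATPase activity of thylakoid membranes was measured as released inorganic phosphate. Ammonium chloride served as positive control.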

Assay [12] deals with Photosystem II protein D1 (Spinacia oleracea) (UniProt P69560). Briefly: Inhibition of uncoupled photosystem II electron transport and partial reactions in Spinacia oleracea (spinach) leaves assessed as electron transport rate from water to DCBQ at 50 uM measured per mg of chlorophyll relative to untreated control. Details: scale not given: the % may be the effect or the level left. Summed up: as §3

Assay [13] concerns Spinacia oleracea. Briefly: Inhibition of photophosphorylation in Spinacia oleracea (spinach) leaves chloroplasts by titrimetry. To be noted: read-out: I50. Format: functional. A digest of the protocol:
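Intact spinach chloroplasts (20 μg Chl/mL) were osmotically broken in 3 mL of weakly buffered medium: 100 mM sorbitol, 10 mM KCl, 5 mM MgCl2, 0.5 mM KCN, 1 mM tricine-KOH pH 8.0, 50 μM MV and 1 mM ADP. ATP synthesis was taken from the medium alkalization rate in the linear part of illumination, calibrated by HCl back-titration, as μmol ATP (mg Chl)-1 h-1. I50 was obtained from concentration-activity plots; three replicates.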

Assay [14] relates to Spinacia oleracea. Briefly: Increase in Magnesium-transporting ATPase activity in Spinacia oleracea (spinach) leaves chloroplasts thylakoids at 100 uM. Summed up:
as §4

For assay [15], the system named is Physalis ixocarpa. Briefly: Effect on biomass production in Physalis ixocarpa assessed as plant dry weight at 200 uM measured 14 days post compound application relative to untreated control. Format: functional. Summed up: (§5)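 Greenhouse-grown plants (pots, watered daily, 25 to 30 °C) of similar size, sprayed at 15 (P. ixocarpa) or 18 (L. perenne) days after emergence. Compound taken from a 20 mM DMSO stock into aqueous 0.05% w/v Tween-20; controls were sprayed with water containing the same DMSO and Tween-20. Plants harvested at ground level, oven-dried at 65 °C to constant weight, then weighed.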

Assay [16] concerns Physalis ixocarpa. Briefly: Effect on biomass production in Physalis ixocarpa assessed as plant dry weight at 100 uM measured 14 days post compound application relative to untreated control. Format: functional. Summed up:
as §5

Assay [17] deals with Lolium perenne. Briefly: Effect on biomass production in Lolium perenne (perennial ryegrass) assessed as plant dry weight at 100 uM measured 14 days post compound application relative to untreated control. The assay is classed as functional. A digest of the protocol:
as §5

For assay [18], the system named is Lolium perenne. Briefly: Effect on biomass production in Lolium perenne (perennial ryegrass) assessed as plant dry weight at 200 uM measured 14 days post compound application relative to untreated control. Format: functional. A digest of the protocol:
as §5

Assay [19] deals with Physalis ixocarpa. Briefly: Effect on photosynthetic efficiency in Physalis ixocarpa intact leaves assessed as increase in PI(abs) level at 100 uM measured 72 hr post compound application. The assay is classed as functional. To be noted: in the assay text read “at 200 uM” for “at 100 uM”. A digest of the protocol:
(§6)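 P. ixocarpa plants sprayed 15 days after emergence (greenhouse, 25-30 °C; 20 mM DMSO stock diluted into 0.05% Tween-20; vehicle-sprayed controls). Leaves dark-adapted 15 min, then excited with 650 nm red LED light at 3000 μmol photons m-2 s-1. Chl a OJIP transients recorded with a Handy PEA at room temperature. PI(abs) is normalized to control; K-, J- and I-bands come from variable fluorescence difference curves; five replicates.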

The subject of assay [20] is Physalis ixocarpa. Briefly: Inhibition of photosynthetic efficiency in Physalis ixocarpa intact leaves assessed as reduction in PI(abs) level at 100 uM measured 72 hr post compound application. The assay is classed as functional. A digest of the protocol:
as §6

The term inhibition denotes the change of the read-out against control, counted positive when it falls. As to `C[C@H]1C(=O)CC[C@@H]2[C@]1(C)CC[C@H]1[C@@]2(C)CC[C@@]2(C)[C@@H]3CC(C)(C)CC[C@]3(CO)CC[C@]12C` [CANOPHYLLOL], the inhibition at 100 µM with Lolium perenne [1] is 15%; in the assay with Lolium perenne [2], 50%; with Physalis ixocarpa [20] it was 25%. In the assay with Lolium perenne [3], the inhibition entry was “inactive”. Moreover, in the assay with Spinacia oleracea [4], the result was Active. For the same compound, the Activity in assay [5] was found to be 108%; in [6], 0%; in assay [7], 10%; in assay [8], 50%; in assay [9], 68%; in assay [10], 60%. Besides, the Activity in the assay on Spinacia oleracea [11] was determined as 116%; in assay [12] it was 89%; with Spinacia oleracea [14], 110%; in the assay with Physalis ixocarpa [15], 99%; in the assay with Physalis ixocarpa [16], 81.5%; in the assay on Lolium perenne [17] it was 117.1%. Moreover, the Activity is 140.3% in the assay with Lolium perenne [18] and 10% in the assay on Physalis ixocarpa [19]. In addition, the IC50 in the assay on Spinacia oleracea [13] turned out to be 124 µM.
